The results in this text go back to ChEMBL document CHEMBL4033653, “Effect of 1,2,3-triazole salts, non-classical bioisosteres of miltefosine, on Leishmania amazonensis” (Bioorg Med Chem, 2017).

The test system of series [1] is Leishmania amazonensis. Put plainly: Induction of mitochondrial membrane potential loss in Leishmania amazonensis IFLA/BR/1967/PH8 promastigotes at 10 uM after 24 hrs by JC-1 staining-based spectrofluorometric analysis relative to control. It is filed as functional. The method, boiled down:
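Exponential WT promastigotes (1x10^7 cells/mL) treated 24 h at 25 °C; washed, JC-1 loaded, read at 485/528 and 540/600 nm; Δψm as 600/528 ratio, untreated = 100%; FCCP 20.0 µM for 30 min as positive control; three experiments in triplicate.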

Series [2] deals with Leishmania amazonensis. Put plainly: Antileishmanial activity against Leishmania amazonensis IFLA/BR/1967/PH8 promastigotes after 72 hrs by MTT assay. The series is classed as functional.
Series [3] has as its system Leishmania amazonensis. Put plainly: Induction of apoptosis in Leishmania amazonensis IFLA/BR/1967/PH8 promastigotes assessed as necrotic population at 2.5 uM after 24 hrs by Annexin V-FITC/PI staining based flow cytometric analysis (reference value: 0.03%). It is filed as functional. In general terms: In flow cytometry, cells or beads pass a laser one at a time.
Series [4] has as its system Leishmania amazonensis. Put plainly: Induction of apoptosis in Leishmania amazonensis IFLA/BR/1967/PH8 promastigotes assessed as early apoptotic population at 20 uM after 24 hrs by Annexin V-FITC/PI staining based flow cytometric analysis (reference value: 5.29%). The series is classed as functional. Summed up: (§1)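 Exponential-phase WT promastigotes (1x10^7 cells/mL) cultured 24 h at 25 °C; stained annexin V-FITC plus PI, flow cytometry with 10,000 events gated on parasites; quadrant percentages; three independent experiments.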

Series [5] relates to Leishmania amazonensis. As to the kind of experiment: Induction of lipid inclusions in Leishmania amazonensis IFLA/BR/1967/PH8 promastigotes at 20 uM after 24 hrs by Nile Red satining-based spectrofluorometric analysis relative to control. The series is classed as functional. The method, boiled down: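 WT (PH8) promastigotes at 1x10^7 cells/mL in exponential phase, cultured 24 h at 25 °C with or without 2.5–20.0 µM. Parasites incubated with Nile Red, then fluorescence measured spectrofluorometrically. Reported as arbitrary fluorescence units versus untreated parasites, mean of three experiments run in triplicate.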

Series [6] has as its system Leishmania amazonensis. Put plainly: Induction of apoptosis in Leishmania amazonensis IFLA/BR/1967/PH8 promastigotes assessed as necrotic population at 20 uM after 24 hrs by Annexin V-FITC/PI staining based flow cytometric analysis (reference value: 0.03%). It is filed as functional. Summed up: as §1
Series [7] concerns Leishmania amazonensis. As to the kind of experiment: Antileishmanial activity against Leishmania amazonensis IFLA/BR/1967/PH8 amastigotes infected in murine macrophages at 1.8 uM incubated for 72 hrs followed by compound washout measured after 72 hrs by microscopic method relative to control. The series is classed as functional. Conditions: IFLA/BR/1967/PH8, 72 h. The method, boiled down: (§2)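 Macrophages infected with WT PH8 parasites treated 72 h at 33 °C, 5% CO2; washed twice in PBS, then held in drug-free Warren's medium + 10% serum at 25 °C for 72 h; viable promastigotes counted microscopically versus untreated; three independent experiments in duplicate.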

Series [8] is described as follows: Selectivity index, ratio of CC50 for mouse peritoneal macrophages to IC50 for Leishmania amazonensis WHOM/BR/75/Josefa amastigotes transfected with green fluorescent protein. The method, boiled down:
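SI = CC50 for mouse peritoneal macrophages / GFP amastigote IC50. […] IC50: macrophages infected with GFP-expressing Josefa-strain parasites, treated with 0.78–100.0 µM for 72 h; fluorescence read at 485 nm excitation/528 nm emission. Three experiments in duplicate.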

For series [9], the system named is Leishmania amazonensis. As to the kind of experiment: Antileishmanial activity against Leishmania amazonensis IFLA/BR/1967/PH8 amastigotes transfected with red fluorescent protein infected in murine macrophages after 72 hrs by fluorometric analysis. The series is classed as functional. Conditions: IFLA/BR/1967/PH8, 72 h. Summed up:
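Infected murine macrophages treated 0.78-100.0 µM for 72 h; fluorescence read at 540/600 nm for RFP parasites (PH8) and 485/528 nm for GFP parasites (Josefa strain); IC50 from three independent experiments in duplicate.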

Series [10] has as its system Leishmania amazonensis. Put plainly: Induction of ROS accumulation in Leishmania amazonensis IFLA/BR/1967/PH8 promastigotes at 10 uM after 72 hrs by H2DCFDA staining-based fluorometric analysis relative to control. The series is classed as functional. Summed up:
(§3)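 WT exponential-phase promastigotes treated at 25 °C; adjusted to 2x10^7 cells in PBS, loaded with H2DCFDA 30 min dark at room temperature; fluorescence 485/528 nm versus untreated; three independent experiments.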

Series [11] is described as follows: Selectivity index, ratio of CC50 for mouse peritoneal macrophages to IC50 for Leishmania amazonensis IFLA/BR/1967/PH8 amastigotes transfected with red fluorescent protein. Summed up:
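SI = CC50 for mouse peritoneal macrophages / RFP amastigote IC50. […] IC50: macrophages infected with RFP-expressing PH8 parasites, treated with 0.78–100.0 µM for 72 h; fluorescence read at 540 nm excitation/600 nm emission. Three experiments in duplicate.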

Series [12] concerns Leishmania amazonensis. Put plainly: Antileishmanial activity against Leishmania amazonensis IFLA/BR/1967/PH8 promastigotes transfected with red fluorescent protein after 72 hrs by MTT assay. It is filed as functional. The note with it: IFLA/BR/1967/PH8, 72 h.
The test system of series [13] is Leishmania amazonensis. As to the kind of experiment: Induction of apoptosis in Leishmania amazonensis IFLA/BR/1967/PH8 promastigotes assessed as necrotic population at 5 uM after 24 hrs by Annexin V-FITC/PI staining based flow cytometric analysis (reference value: 0.03%). The series is classed as functional. Summed up:
as §1

Series [14] has as its system Leishmania amazonensis. Put plainly: Induction of apoptosis in Leishmania amazonensis IFLA/BR/1967/PH8 promastigotes assessed as late apoptotic population at 20 uM after 24 hrs by Annexin V-FITC/PI staining based flow cytometric analysis (reference value: 2.62%). It is filed as functional. The method, boiled down:
as §1

The subject of series [15] is Leishmania amazonensis. As to the kind of experiment: Antileishmanial activity against Leishmania amazonensis IFLA/BR/1967/PH8 amastigotes infected in murine macrophages at 0.9 uM incubated for 72 hrs followed by compound washout measured after 72 hrs by microscopic method relative to control. The series is classed as functional. The note with it: IFLA/BR/1967/PH8, 72 h. The method, boiled down:
as §2

Series [16] concerns Leishmania amazonensis. Put plainly: Antileishmanial activity against Leishmania amazonensis IFLA/BR/1967/PH8 amastigotes infected in murine macrophages at 3.6 uM incubated for 72 hrs followed by compound washout measured after 72 hrs by microscopic method relative to control. Conditions: IFLA/BR/1967/PH8, 72 h. The series is classed as functional. Summed up: as §2
A short description of series [17]: Selectivity index, ratio of CC50 for mouse peritoneal macrophages to IC50 for Leishmania amazonensis IFLA/BR/1967/PH8 amastigotes. Summed up:
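SI = CC50 for mouse peritoneal macrophages / amastigote IC50. […] IC50: WT-infected macrophages treated with 0.78–100.0 µM in sterile water; burden scored by counting amastigotes and infected/uninfected cells in at least 200 macrophages. Three experiments in duplicate.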

The test system of series [18] is Leishmania amazonensis. Put plainly: Induction of apoptosis in Leishmania amazonensis IFLA/BR/1967/PH8 promastigotes assessed as late apoptotic population at 10 uM after 24 hrs by Annexin V-FITC/PI staining based flow cytometric analysis (reference value: 2.62%). The series is classed as functional. The method, boiled down:
as §1

Series [19] relates to Leishmania amazonensis. As to the kind of experiment: Induction of ROS accumulation in Leishmania amazonensis IFLA/BR/1967/PH8 promastigotes at 20 uM after 72 hrs by H2DCFDA staining-based fluorometric analysis relative to control. The series is classed as functional. Summed up:
as §3

The test system of series [20] is Leishmania amazonensis. As to the kind of experiment: Induction of apoptosis in Leishmania amazonensis IFLA/BR/1967/PH8 promastigotes assessed as early apoptotic population at 10 uM after 24 hrs by Annexin V-FITC/PI staining based flow cytometric analysis (reference value: 5.29%). The series is classed as functional. Summed up: as §1
A short description of series [21]: Cytotoxicity against mouse peritoneal macrophages after 72 hrs by MTT assay. The note with it: peritoneal macrophages. It is filed as cell-based, Peritoneal macrophage. (Tetrazolium dyes change colour on reduction, which living cells bring about.)
The subject of series [22] is Leishmania amazonensis. Put plainly: Induction of apoptosis in Leishmania amazonensis IFLA/BR/1967/PH8 promastigotes assessed as late apoptotic population at 2.5 uM after 24 hrs by Annexin V-FITC/PI staining based flow cytometric analysis (reference value: 2.62%). The series is classed as functional.

pIC50: −log10 of the molar value.

What is called pIC50 is the IC50 on a negative log10 scale, so that one unit is a factor of ten. By inhibition is commonly meant the percentage by which the read-out fell short of the control. What is called CC50 is the concentration at which the toxic effect on the cells reaches its halfway point. A higher CC50 goes with better tolerance by the cells. For the compound `CC(=O)[O-].CCCCCCCCCCn1cc(CO)[n+](C)n1`, the Activity in the series with Leishmania amazonensis [1] came to 32.5%; in the series on Leishmania amazonensis [3], 0.16%; in the series with Leishmania amazonensis [4] it was 30.92%; in the series on Leishmania amazonensis [6], 3.97%; with Leishmania amazonensis [10], 54%; in the series on Leishmania amazonensis [13], 0.3%. Moreover, the Activity in the series with Leishmania amazonensis [14] turned out to be 16.88%; in the series on Leishmania amazonensis [18], 11.16%; in the series with Leishmania amazonensis [19] it was 75.5%; in the series on Leishmania amazonensis [20], 28.56%; in the series on Leishmania amazonensis [22], 0.82%. The pIC50 with Leishmania amazonensis [2] was 5.59; with Leishmania amazonensis [9], 6.00; in the series on Leishmania amazonensis [12], 4.81. The “fold change (FC)” value in the series with Leishmania amazonensis [5] stood at 2.5. Besides, the inhibition at 1.8 µM with Leishmania amazonensis [7] was found to be 69%. The results for the “Ratio CC50/IC50” value in [8], in series [11] and in [17] were 144.9, 115.9 and 128.8, respectively. This compound also came in with an inhibition at 0.9 µM with Leishmania amazonensis [15] of 61.9%. In the series on Leishmania amazonensis [16], this compound yielded an inhibition at 3.6 µM of 83.1%. This compound yielded a CC50 at 72 h in series [21] of 116 µM.
